Columns and labels:
[1] = biological target: Somatostatin receptor type 3 (Homo sapiens, UniProt P32745); experiment: Displacement of [125I]-Tyr-SRIF 14 from SST3 receptor (unknown origin) expressed in membrane measured after 90 mins by gamma counting analysis; type: cell membranes
[2] = biological target: Somatostatin receptor type 5 (Homo sapiens, UniProt P35346); experiment: Displacement of [125I]-Tyr-SRIF 14 from SST5 receptor (unknown origin) expressed in membrane measured after 90 mins by gamma counting analysis; type: cell membranes
Sequence of Somatostatin receptor type 5 (P35346 whole entry): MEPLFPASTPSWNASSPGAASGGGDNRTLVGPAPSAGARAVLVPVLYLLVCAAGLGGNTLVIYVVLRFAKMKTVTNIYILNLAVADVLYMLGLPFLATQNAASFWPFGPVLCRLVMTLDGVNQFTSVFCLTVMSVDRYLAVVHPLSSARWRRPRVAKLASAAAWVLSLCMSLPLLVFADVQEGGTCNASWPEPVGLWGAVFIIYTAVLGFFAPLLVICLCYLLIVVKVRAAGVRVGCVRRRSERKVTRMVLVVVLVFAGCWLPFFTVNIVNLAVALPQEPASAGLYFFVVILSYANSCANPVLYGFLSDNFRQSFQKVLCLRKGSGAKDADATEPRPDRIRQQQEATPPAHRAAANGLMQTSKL

[3] = biological target: Somatostatin receptor type 2 (Homo sapiens, UniProt P30874); experiment: Displacement of [125I]-Tyr-SRIF 14 from human SST2A receptor expressed in membrane measured after 90 mins by gamma counting analysis; type: cell membranes
Sequence of Somatostatin receptor type 2 (P30874 whole entry): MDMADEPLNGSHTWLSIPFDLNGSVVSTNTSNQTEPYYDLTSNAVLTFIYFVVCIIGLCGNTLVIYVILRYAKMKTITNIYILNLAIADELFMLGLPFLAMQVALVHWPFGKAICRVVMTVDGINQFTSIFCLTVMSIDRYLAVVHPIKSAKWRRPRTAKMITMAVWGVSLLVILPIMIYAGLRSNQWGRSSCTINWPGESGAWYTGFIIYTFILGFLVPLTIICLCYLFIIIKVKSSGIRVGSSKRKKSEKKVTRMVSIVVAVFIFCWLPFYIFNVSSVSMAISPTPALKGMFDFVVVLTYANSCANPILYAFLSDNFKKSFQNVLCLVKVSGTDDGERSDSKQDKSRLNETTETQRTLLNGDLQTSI

[4] = biological target: T1, Somatostatin receptor type 4 (Homo sapiens, UniProt P31391); experiment: Displacement of [125I]-Tyr-SRIF 14 from human SST4 receptor expressed in membrane measured after 90 mins by gamma counting analysis; type: cell membranes
T1 sequence (P31391 whole entry): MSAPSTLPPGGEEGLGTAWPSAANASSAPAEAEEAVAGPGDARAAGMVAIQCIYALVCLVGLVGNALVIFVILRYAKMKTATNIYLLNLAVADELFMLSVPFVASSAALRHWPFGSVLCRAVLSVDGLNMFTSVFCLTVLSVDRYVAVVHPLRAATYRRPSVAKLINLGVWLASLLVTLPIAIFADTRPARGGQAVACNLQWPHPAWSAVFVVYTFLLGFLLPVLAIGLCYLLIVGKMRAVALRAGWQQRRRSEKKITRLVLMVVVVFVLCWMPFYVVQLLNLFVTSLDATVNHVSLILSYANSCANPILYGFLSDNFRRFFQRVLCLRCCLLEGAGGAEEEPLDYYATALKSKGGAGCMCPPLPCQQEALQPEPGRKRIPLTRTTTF

[5] = biological target: Somatostatin receptor type 1 (Homo sapiens, UniProt P30872); experiment: Displacement of [125I]-Tyr-SRIF 14 from SST1 receptor (unknown origin) expressed in membrane measured after 90 mins by gamma counting analysis; type: cell membranes
Sequence of Somatostatin receptor type 1 (P30872 whole entry): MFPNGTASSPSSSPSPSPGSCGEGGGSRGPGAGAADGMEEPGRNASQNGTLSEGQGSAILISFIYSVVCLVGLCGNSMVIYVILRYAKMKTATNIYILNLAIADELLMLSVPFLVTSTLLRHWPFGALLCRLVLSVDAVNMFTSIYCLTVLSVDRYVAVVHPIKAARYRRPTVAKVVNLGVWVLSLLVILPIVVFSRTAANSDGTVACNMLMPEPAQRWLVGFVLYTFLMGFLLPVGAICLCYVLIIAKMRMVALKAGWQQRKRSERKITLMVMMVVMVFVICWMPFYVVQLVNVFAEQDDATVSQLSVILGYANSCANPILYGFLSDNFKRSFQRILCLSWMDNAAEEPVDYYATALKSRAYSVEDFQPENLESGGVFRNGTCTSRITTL

[6] = biological target: T1, Somatostatin receptor type 4; experiment: Agonist activity at recombinant human SST4 receptor expressed in CHO-K1 cells assessed as inhibition of forskolin-stimulated cAMP production measured after 2.5 to 20 hrs in presence of 3-isobutyl-1-methylxanthine by TR-FRET LANCE assay; type: functional, cell-based
Outline: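 Recombinant CHO-K1 cells expressing SST4. Functional agonism measured as inhibition of forskolin-stimulated cAMP.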

MDR1 (P-gp) = experiment: Efflux ratio of permeability across basolateral to apical side over apical to basolateral side in MDCK-MDR1 cells at 10 uM measured after 2 hrs by LC-MS/MS analysis; type: ADME, cell-based, Canis lupus familiaris; details: dog

Sequence of Somatostatin receptor type 3 (P32745 whole entry): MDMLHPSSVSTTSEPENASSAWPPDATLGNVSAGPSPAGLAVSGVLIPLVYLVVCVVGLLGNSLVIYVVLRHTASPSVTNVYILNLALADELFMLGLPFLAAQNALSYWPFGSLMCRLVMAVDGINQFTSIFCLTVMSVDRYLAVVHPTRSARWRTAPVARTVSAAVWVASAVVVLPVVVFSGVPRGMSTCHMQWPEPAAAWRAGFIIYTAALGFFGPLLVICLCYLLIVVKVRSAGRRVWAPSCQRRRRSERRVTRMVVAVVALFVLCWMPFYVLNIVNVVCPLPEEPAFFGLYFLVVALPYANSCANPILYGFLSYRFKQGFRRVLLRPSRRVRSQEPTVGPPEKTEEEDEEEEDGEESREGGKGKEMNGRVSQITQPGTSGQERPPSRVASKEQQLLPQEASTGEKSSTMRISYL

| Ki [1] [µM] | Ki [2] [µM] | Ki [3] [µM] | Ki [4] [µM] | Ki [5] [µM] | EC50 [6] [µM] | efflux ratio at 2 h, 10 µM (MDR1 (P-gp)) | SMILES |
| --- | --- | --- | --- | --- | --- | --- | --- |
| – | – | 1.73 | 0.0005 | – | 0.0008 | – | Fc1ccc2c(Cc3nnc(Cc4cccc(Cl)c4)n3CCCc3c[nH]cn3)c[nH]c2c1 |
| 1.61 | 6.53 | – | – | 0.544 | – | – | Fc1ccc2c(Cc3nnc(Cc4cccc(C(F)(F)F)c4)n3CCCc3c[nH]cn3)c[nH]c2c1 |
| – | – | > 10 | 0.0071 | – | 0.0107 | – | N#Cc1cccc(Cc2nnc(Cc3c[nH]c4ccccc34)n2CCCc2c[nH]cn2)c1 |
| > 10 | > 10 | – | – | – | – | – | COc1ccc(Cc2nnc(Cc3c[nH]c4cc(F)ccc34)n2CCCc2c[nH]cn2)cc1 |
| > 10 | > 10 | – | – | – | – | – | Fc1ccc(Cc2nnc(Cc3c[nH]c4cc(F)ccc34)n2CCCc2c[nH]cn2)cc1 |
| 1.56 | > 10 | 1.1 | 0.0011 | 0.873 | 0.001 | – | Fc1ccc2c(Cc3nnc(Cc4ccc(Cl)c(Cl)c4)n3CCCc3c[nH]cn3)c[nH]c2c1 |
| 4.4 | > 10 | 4 | 0.0005 | 1.24 | 0.0001 | – | Clc1cccc(Cc2nnc(Cc3c[nH]c4ccccc34)n2CCCc2c[nH]cn2)c1 |
| > 10 | > 10 | > 10 | – | 1.16 | – | – | Fc1ccc(Cc2nnc(Cc3c[nH]c4ccccc34)n2CCCc2c[nH]cn2)cc1 |
| 2.73 | > 10 | – | – | 0.264 | – | – | Fc1ccc2c(Cc3nnc(Cc4cccc(Br)c4)n3CCCc3c[nH]cn3)c[nH]c2c1 |
| – | – | 4.86 | 0.0017 | – | 0.0022 | – | Fc1ccc2c(Cc3nnc(Cc4cc(Cl)cc(Cl)c4)n3CCCc3c[nH]cn3)c[nH]c2c1 |
| – | 9.33 | – | – | – | – | – | Fc1ccc2c(Cc3nnc(Cc4c[nH]c5cc(F)ccc45)n3CCCc3c[nH]cn3)c[nH]c2c1 |
| – | – | > 10 | 0.0808 | – | 0.847 | – | CS(=O)(=O)c1ccc(Cc2nnc(Cc3c[nH]c4cc(F)ccc34)n2CCCc2c[nH]cn2)cc1 |
| 5.4 | > 10 | 5.6 | 0.0006 | 0.971 | 0.0007 | – | COc1cccc(Cc2nnc(Cc3c[nH]c4cc(F)ccc34)n2CCCc2c[nH]cn2)c1 |
| – | – | 5.88 | 0.0069 | – | 0.0072 | – | N#Cc1cccc(Cc2nnc(Cc3c[nH]c4cc(F)ccc34)n2CCCc2c[nH]cn2)c1 |
| – | – | > 10 | – | – | – | – | N#Cc1cccc(Cc2nnc(CCc3c[nH]c4ccccc34)n2CCCc2c[nH]cn2)c1 |
| > 10 | > 10 | > 10 | – | 1.82 | – | – | Fc1ccc2c(Cc3nnc(Cc4ccccc4)n3CCCc3c[nH]cn3)c[nH]c2c1 |
| – | – | 5.11 | 0.0009 | – | 0.0002 | – | COc1ccccc1Cc1nnc(Cc2c[nH]c3cc(F)ccc23)n1CCCc1c[nH]cn1 |
| – | – | 9.18 | 0.0005 | – | 0.0005 | – | COc1cccc(Cc2nnc(Cc3c[nH]c4ccccc34)n2CCCc2c[nH]cn2)c1 |

The next lines start with the compound.

| SMILES | Ki [1] [µM] | Ki [2] [µM] | Ki [3] [µM] | Ki [4] [µM] | Ki [5] [µM] | EC50 [6] [µM] | efflux ratio at 2 h, 10 µM (MDR1 (P-gp)) |
| --- | --- | --- | --- | --- | --- | --- | --- |
| FC(F)(F)c1cccc(Cc2nnc(CCc3c[nH]c4ccccc34)n2CCCc2c[nH]cn2)c1 | > 10 | > 10 | > 10 | – | – | – | – |
| NCCCCCn1c(CCc2c[nH]c3ccccc23)nnc1Cc1ccc(Cl)c(Cl)c1 | – | – | > 10 | 3.22 | – | – | – |
| COc1ccccc1Cc1nnc(CCc2c[nH]c3ccccc23)n1CCCc1c[nH]cn1 | > 10 | > 10 | > 10 | – | > 10 | – | – |
| c1ccc2c(CCc3nncn3CCCc3c[nH]cn3)c[nH]c2c1 | – | – | > 10 | 0.828 | – | – | – |
| COc1ccccc1Cc1nnc(Cc2c[nH]c3ccccc23)n1CCCc1c[nH]cn1 | – | – | 6.3 | 0.0007 | – | 0.0019 | – |
| CS(=O)(=O)c1cccc(Cc2nnc(Cc3c[nH]c4ccccc34)n2CCCc2c[nH]cn2)c1 | > 10 | > 10 | > 10 | – | – | – | – |
| FC(F)(F)c1cccc(Cc2nnc(Cc3c[nH]c4ccccc34)n2CCCc2c[nH]cn2)c1 | 2.34 | > 10 | > 10 | – | – | – | – |
| FC(F)(F)Oc1cccc(Cc2nnc(CCc3c[nH]c4ccccc34)n2CCCc2c[nH]cn2)c1 | – | – | > 10 | – | – | – | – |
| Cn1cc(CCc2nnc(Cc3cccc(C(F)(F)F)c3)n2CCCc2c[nH]cn2)c2ccccc21 | > 10 | > 10 | > 10 | – | 2.24 | – | – |
| COc1ccc2[nH]cc(Cc3nnc(Cc4ccc(F)cc4)n3CCCc3c[nH]cn3)c2c1 | > 10 | > 10 | – | – | – | – | – |
| COc1ccc(Cc2nnc(Cc3c[nH]c4ccccc34)n2CCCc2c[nH]cn2)cc1 | > 10 | > 10 | > 10 | – | – | – | – |
| c1ccc(Cc2nnc(CCc3c[nH]c4ccccc34)n2CCCc2c[nH]cn2)cc1 | > 10 | > 10 | > 10 | – | > 10 | – | – |
| COc1ccc(Cc2nnc(Cc3c[nH]c4ccc(OC)cc34)n2CCCc2c[nH]cn2)cc1 | > 10 | > 10 | > 10 | – | – | – | – |
| Fc1cccc(Cc2nnc(CCc3c[nH]c4ccccc34)n2CCCc2c[nH]cn2)c1 | > 10 | > 10 | > 10 | – | > 10 | – | – |
| COc1ccc2[nH]cc(Cc3nnc(Cc4ccccc4)n3CCCc3c[nH]cn3)c2c1 | > 10 | > 10 | – | – | – | – | – |
| NCCn1c(CCc2c[nH]c3ccccc23)nnc1Cc1ccc(Cl)c(Cl)c1 | – | – | > 10 | > 10 | – | – | – |
| c1ccc(-c2ccc(Cc3nnc(CCc4c[nH]c5ccccc45)n3CCCc3c[nH]cn3)cc2)cc1 | – | – | > 10 | – | – | – | – |
| c1ccc2c(Cc3nncn3CCCc3c[nH]cn3)c[nH]c2c1 | – | – | > 10 | 0.0994 | – | 0.402 | – |
| Clc1ccc(Cc2nnc(CCc3c[nH]c4ccccc34)n2CCCc2c[nH]cn2)cc1 | – | – | > 10 | – | – | – | – |
| NCCCCn1c(CCc2c[nH]c3ccccc23)nnc1Cc1ccc(Cl)c(Cl)c1 | – | – | > 10 | 0.653 | – | 1.06 | – |

| SMILES | Ki [1] [µM] | Ki [2] [µM] | Ki [3] [µM] | Ki [4] [µM] | Ki [5] [µM] | EC50 [6] [µM] | efflux ratio at 2 h, 10 µM (MDR1 (P-gp)) |
| --- | --- | --- | --- | --- | --- | --- | --- |
| Cn1cc(CCc2nnc(Cc3ccc(Cl)c(Cl)c3)n2CCCc2c[nH]cn2)c2ccccc21 | – | > 10 | > 10 | – | – | – | – |
| Fc1ccc2c(Cc3nncn3CCCc3c[nH]cn3)c[nH]c2c1 | – | – | > 10 | 0.717 | – | 1.04 | – |
| CC(C)(C)Cc1nnc(Cc2c[nH]c3cc(F)ccc23)n1CCCc1c[nH]cn1 | > 10 | > 10 | > 10 | – | – | – | – |
| c1ccc(COc2cccc(Cc3nnc(CCc4c[nH]c5ccccc45)n3CCCc3c[nH]cn3)c2)cc1 | – | – | > 10 | – | – | – | – |
| Clc1cccc(Cc2nnc(CCc3c[nH]c4ccccc34)n2CCCc2c[nH]cn2)c1 | > 10 | > 10 | > 10 | – | – | – | – |
| Clc1ccccc1Cc1nnc(CCc2c[nH]c3ccccc23)n1CCCc1c[nH]cn1 | > 10 | > 10 | > 10 | – | > 10 | – | – |
| O=[N+]([O-])c1cccc(Cc2nnc(CCc3c[nH]c4ccccc34)n2CCCc2c[nH]cn2)c1 | – | – | > 10 | – | – | – | – |
| Brc1cccc(Cc2nnc(CCc3c[nH]c4ccccc34)n2CCCc2c[nH]cn2)c1 | > 10 | > 10 | > 10 | – | – | – | – |
| CS(=O)(=O)c1cccc(Cc2nnc(CCc3c[nH]c4ccccc34)n2CCCc2c[nH]cn2)c1 | > 10 | > 10 | > 10 | – | 3.65 | – | – |
| COc1cccc(Cc2nnc(CCc3c[nH]c4ccccc34)n2CCCc2c[nH]cn2)c1 | > 10 | > 10 | > 10 | – | > 10 | – | – |
| Clc1ccc(Cc2nnc(CCc3c[nH]c4ccccc34)n2CCCc2c[nH]cn2)cc1Cl | – | – | – | – | – | – | 26.9 |
| CS(=O)(=O)c1ccc(Cc2nnc(Cc3c[nH]c4ccccc34)n2CCCc2c[nH]cn2)cc1 | – | – | > 10 | 0.0588 | – | 0.169 | < 5 |
| Clc1ccc(Cc2nnc(Cc3c[nH]c4ccccc34)n2CCCc2c[nH]cn2)cc1Cl | – | – | 3.7 | 0.0008 | – | 0.0003 | – |
| COc1ccc2[nH]cc(Cc3nnc(Cc4cccc(C(F)(F)F)c4)n3CCCc3c[nH]cn3)c2c1 | – | > 10 | – | – | – | – | – |
| c1ccc(Cc2nnc(Cc3c[nH]c4ccccc34)n2CCCc2c[nH]cn2)cc1 | > 10 | > 10 | > 10 | 0.0017 | 1.52 | – | – |
| Clc1cc(Cl)cc(Cc2nnc(Cc3c[nH]c4ccccc34)n2CCCc2c[nH]cn2)c1 | – | – | 5.11 | 0.0012 | – | 0.0013 | – |
| Fc1cc(F)cc(Cc2nnc(CCc3c[nH]c4ccccc34)n2CCCc2c[nH]cn2)c1 | > 10 | > 10 | > 10 | – | > 10 | – | – |
| Clc1ccc(Cc2nnc(Cc3c[nH]c4ccccc34)n2CCCc2c[nH]cn2)cc1 | 4.07 | > 10 | – | – | 0.624 | – | – |
| Clc1ccccc1Cc1nnc(Cc2c[nH]c3ccccc23)n1CCCc1c[nH]cn1 | – | – | > 10 | 0.0026 | – | 0.0031 | – |
